The record followed here is ChEMBL document CHEMBL1126602, “L-beta-(2S,4S)- and L-alpha-(2S,4R)-dioxolanyl nucleosides as potential anti-HIV agents: asymmetric synthesis and structure-activity relationships” (J Med Chem, 1993).

Bounds are passed on as bounds.

Experiment [1] has as its system Human immunodeficiency virus 1. Description: Effective concentration against HIV-1 strain LAV in human peripheral blood mononuclear (PBM) cells. The format is functional, organism-based. In a few lines: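 Mitogen-stimulated human PBM cells infected with HIV-1 LAV at MOI 0.1 (set by limiting dilution in PBM cells). Compounds were added about 45 min after infection, diluted in medium from 40 mM DMSO stocks (final DMSO below 0.25%). Read-out was supernatant reverse transcriptase (RT) level. EC50 was taken from a median effect plot of dose-effect data.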

In experiment [2] the test system is Vero. Briefly: Cytotoxic effect against vero cells. The format is cell-based. Particulars: Chlorocebus sabaeus. Summed up:
(§1)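 Uninfected cells were cultured with or without drug: PHA-stimulated human PBM cells for 6 days, Vero cells for 3 days, CEM cells for 6 days. Cells were then counted with trypan blue. Compounds came from 40 mM DMSO stocks diluted in medium (final DMSO below 0.25%). IC50 was derived from a median effect plot.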

A short description of experiment [3]: Cytotoxicity against uninfected PHA-stimulated peripheral blood mononuclear (PBM) cells. The format is cell-based. The conditions noted are these: Homo sapiens. Summed up:
as §1

Experiment [4] has as its system CCRF-CEM. Description: Effective concentration for inhibition of virus production in human CEM cells. It is filed as functional, cell-based.
In experiment [5] the test system is CCRF-CEM. Briefly: Cytotoxicity against uninfected PHA-stimulated CEM cells. It is filed as cell-based. The conditions noted are these: Homo sapiens. In a few lines: as §1

Turning to `Nc1nc(N)c2ncn([C@H]3CO[C@H](CO)O3)c2n1`, it took 42.1 µM to reach a half-maximal effect in experiment [1] (EC50).
Regarding `Nc1nc(Cl)nc2c1ncn2[C@@H]1CO[C@H](CO)O1`, in experiment [1], a half-maximal effect (EC50) was put at 34.7 µM. This EC50 and that of the compound before are within 1.5-fold of each other.
As to `Nc1nc(O)c2ncn([C@H]3CO[C@H](CO)O3)c2n1`, the midpoint of the response in experiment [1], the EC50, lay at 102 µM. Besides, the IC50 in experiment [2] and in experiment [3] was above 100 µM in each case.
In the case of `Nc1ccn([C@H]2CO[C@@H](CO)O2)c(=O)n1`, the EC50 (commonly the concentration needed to bring the measured effect to its halfway point) in experiment [1] came out at 0.016 µM; in experiment [4] it was 0.009 µM. The IC50 (commonly the midpoint of a concentration-inhibition curve) came to 12.8 µM in experiment [5] and 62 µM in experiment [3].
Consider `Nc1ccn([C@H]2CO[C@H](CO)O2)c(=O)n1`, for which, in experiment [1], the EC50 amounted to 1.3 µM. Also, the IC50 was 16.8 µM in experiment [2] and above 10 µM in experiment [3].
`Nc1nc(Cl)nc2c1ncn2[C@H]1CO[C@H](CO)O1` had an EC50 in experiment [1] of 1.27 µM.
Same read-out and setting: in the case of `Nc1nc(N)c2ncn([C@@H]3CO[C@H](CO)O3)c2n1` it was 0.014 µM.
In the case of `Nc1nc(O)c2ncn([C@@H]3CO[C@H](CO)O3)c2n1`, a half-maximal response in experiment [1] (EC50) required 17.5 µM. Further, the IC50 in experiment [2] and in experiment [3] was above 100 µM each time.
`Nc1ccn([C@@H]2CO[C@H](CO)O2)c(=O)n1` [TROXACITABINE] registered an EC50 in experiment [1] of 0.002 µM. Moreover, the values for the IC50 in experiment [2] and in experiment [3] were 0.1 µM and above 10 µM, respectively.
`Cc1cn([C@H]2C[C@H](N=[N+]=[N-])[C@@H](CO)O2)c(=O)[nH]c1=O` [ZIDOVUDINE] gave an IC50 in experiment [3] above 100 µM.
